Reference: ChEMBL document CHEMBL3739347, “Tubulin modulating antifungal and antiproliferative pyrazinone derivatives” (Bioorg Med Chem, 2016)
Calls of active or inactive are those of the source. No cut-off for these calls is given here.

Tests used:
Parastagonospora nodorum [1] = assay: Antifungal activity against Stagonospora nodorum infected in wheat seedlings at 40 ppm relative to control; format: functional
Outline: (§1)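 Wheat seedlings, treated the day before, inoculated with a Stagonospora nodorum spore suspension. Held in a saturated atmosphere at 20 °C for 48 h, then 5 days in a growth chamber at 22 °C, then disease rated. Rates in ppm. Scored as percent control relative to untreated control plants.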

Botrytis cinerea [2] = assay: Antifungal activity against Botryotinia fuckeliana infected in orange pixie tomato seedlings at 10 ppm relative to control; format: functional
Outline: (§2)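 Orange Pixie tomato seedlings sprayed to run-off with test suspension, then inoculated next day with a Botryotinia fuckeliana spore suspension. Kept saturated at 20 °C for 48 h, then 1 more day at 24 °C in a growth chamber before rating. Rates in ppm. Expressed as percent control relative to untreated control plants.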

Botrytis cinerea [3] = assay: Antifungal activity against Botryotinia fuckeliana infected in orange pixie tomato seedlings at 200 ppm relative to control; format: functional; outline: as §2
Puccinia triticina [4] = assay: Antifungal activity against Puccinia recondita f. sp. tritici infected in wheat seedlings at 40 ppm relative to control; format: functional
Outline: (§3)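 Test suspension sprayed to run-off on Stevens wheat seedlings. Next day inoculated with a Puccinia recondita f. sp. tritici spore suspension. Held 24 h in a saturated atmosphere at 20 °C, then 7 days in a 20 °C growth chamber before disease rating. Rates in ppm. Given as percent control versus untreated control plants.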

Puccinia triticina [5] = assay: Antifungal activity against Puccinia recondita f. sp. tritici infected in wheat seedlings at 200 ppm relative to control; format: functional; outline: as §3
Botrytis cinerea [6] = assay: Antifungal activity against Botryotinia fuckeliana infected in orange pixie tomato seedlings at 2 ppm relative to control; format: functional; outline: as §2
Parastagonospora nodorum [7] = assay: Antifungal activity against Stagonospora nodorum infected in wheat seedlings at 10 ppm relative to control; format: functional; outline: as §1
Puccinia triticina [8] = assay: Antifungal activity against Puccinia recondita f. sp. tritici infected in wheat seedlings at 10 ppm relative to control; format: functional; outline: as §3
Parastagonospora nodorum [9] = assay: Antifungal activity against Stagonospora nodorum infected in wheat seedlings at 2 ppm relative to control; format: functional; outline: as §1
Parastagonospora nodorum [10] = assay: Antifungal activity against Stagonospora nodorum infected in wheat seedlings at 200 ppm relative to control; format: functional; outline: as §1
Puccinia triticina [11] = assay: Antifungal activity against Puccinia recondita f. sp. tritici infected in wheat seedlings at 2 ppm relative to control; format: functional; outline: as §3
Botrytis cinerea [12] = assay: Antifungal activity against Botryotinia fuckeliana infected in orange pixie tomato seedlings at 40 ppm relative to control; format: functional; outline: as §2
[13] = Antiproliferative activity against human Rhabdomyosarcoma cells after 96 hrs by MTS assay; format: functional, cell-based; details: Rhabdomyosarcoma cell
Outline: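 Rhabdomyosarcoma cells (ATCC CCL-136) seeded at 10,000 cells/well and allowed to adhere 1–3 h. Medium then replaced with compound-containing medium over a concentration range. Grown 96 h at 37 °C, 5% CO2. Viable cells read by MTS/PMS formazan after 3–4 h at 37 °C, absorbance 490 nm. Data normalized to solvent-only wells; IC50 in nM.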

Tubulin (Bos taurus) [14] = molecular target: T1, Tubulin (Bos taurus) (UniProt Q6B856+Q862L2+Q862F3); assay: Induction of bovine tubulin polymerization at 10 uM by microplate reader; format: protein assay
Outline: (§4)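 Purified bovine tubulin at 4 mg/ml in 80 mM PIPES pH 6.9, 0.5 mM EGTA, 2 mM MgCl2, 1 mM GTP. Compound added at reaction start at constant DMSO. Polymerization started at 37 °C and followed over time by absorbance at 340 nm. Controls: paclitaxel 10 µM (positive) and 0.5% DMSO (negative).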

Tubulin (Bos taurus) [15] = molecular target: T1, Tubulin (Bos taurus); assay: Induction of bovine tubulin polymerization at 3 uM by microplate reader; format: protein assay; outline: as §4

Compound | Activity (Parastagonospora nodorum [1]) [%] | Activity (Botrytis cinerea [2]) [%] | Activity (Botrytis cinerea [3]) [%] | Activity (Puccinia triticina [4]) [%] | Activity (Puccinia triticina [5]) [%] | Activity (Botrytis cinerea [6]) [%] | Activity (Parastagonospora nodorum [7]) [%] | Activity (Puccinia triticina [8]) [%] | Activity (Parastagonospora nodorum [9]) [%] | Activity (Parastagonospora nodorum [10]) [%] | Activity (Puccinia triticina [11]) [%] | Activity (Botrytis cinerea [12]) [%] | IC50 [13] [nM] | Activity (Tubulin (Bos taurus) [14]) | Activity (Tubulin (Bos taurus) [15])
CC[C@H](C)Cn1c(-c2c(F)cc(OC)cc2F)c(Cl)nc(-n2cccn2)c1=O | 100 | 99 | 99 | 100 | 100 | 99 | 100 | 100 | 69 | 100 | 99 | 99 | 10 | – | –
CC(=O)O[C@H]1C(=O)[C@@]2(C)[C@H]([C@H](OC(=O)c3ccccc3)[C@]3(O)C[C@H](OC(=O)[C@H](O)[C@@H](NC(=O)c4ccccc4)c4ccccc4)C(C)=C1C3(C)C)[C@]1(OC(C)=O)CO[C@@H]1C[C@@H]2O [PACLITAXEL] | – | – | 0 | – | 95 | – | – | – | – | 91 | – | – | 8.4 | Active | –
CC(C)Cn1c(-c2c(F)cccc2F)c(Cl)nc(-c2cnccn2)c1=O | 0 | 83 | 98 | 89 | 99 | – | 0 | 0 | – | 98 | – | 98 | – | – | –
CC[C@H](C)Cn1c(-c2c(F)cc(OCCCNC)cc2F)c(Cl)nc(-n2cccn2)c1=O.Cl | 88 | 99 | 100 | 100 | 100 | 21 | 33 | 99 | 0 | 100 | 68 | 99 | 0.6 | – | –
CC[C@H](C)Cn1c(-c2c(F)cc(OCCN(C)C)cc2F)c(Cl)nc(-n2cccn2)c1=O | – | 0 | 99 | 91 | 100 | – | – | 55 | – | – | – | 68 | 210 | – | –
CC(C)Cn1c(-c2c(F)cc(F)cc2F)c(Cl)nc(-n2cccn2)c1=O | 100 | 100 | 100 | 100 | 100 | 100 | 90 | 100 | 0 | 100 | 92 | 100 | – | – | Active
CC[C@H](C)Cn1c(-c2c(F)cc(F)cc2F)c(Cl)nc(-n2cccn2)c1=O | 100 | 100 | – | 100 | – | 100 | 99 | 100 | 0 | – | 99 | 100 | 20 | – | –
CC(C)Cn1c(-c2c(F)cccc2F)c(Cl)nc(-n2cccn2)c1=O | 99 | 97 | – | 100 | – | 75 | 92 | 100 | 0 | – | 28 | 99 | – | – | Active
O=c1c(-n2cccn2)nc(Cl)c(-c2c(F)cc(F)cc2F)n1C1CCCCC1 | 99 | 99 | 99 | 97 | 99 | – | 73 | 89 | – | 100 | – | 99 | – | – | –
CC[C@H](C)Cn1c(-c2c(F)cccc2F)c(Cl)nc(-n2nc(C)cc2C)c1=O | 0 | 0 | 0 | 22 | 73 | – | 0 | 0 | – | 0 | – | 0 | – | – | –
CC(C)Cn1c(-c2c(F)cccc2F)c(Cl)nc(-c2cn(C)cn2)c1=O | 67 | 0 | 100 | 97 | 99 | 0 | 0 | 0 | 0 | 97 | 0 | 99 | – | – | –
CC(C)Cn1c(-c2c(F)cccc2F)c(Br)nc(-n2cccn2)c1=O | 100 | 99 | 100 | 99 | 100 | – | 86 | 88 | – | 100 | – | 100 | – | – | –
CC(C)Cn1c(-c2ccc(F)cc2Cl)c(Cl)nc(-n2cccn2)c1=O | 100 | 100 | 100 | 100 | 100 | 100 | 99 | 100 | 0 | 100 | 83 | 100 | – | – | –
CC[C@H](C)Cn1c(-c2c(F)cccc2F)c(Cl)nc(-n2ccnn2)c1=O | 0 | 33 | 98 | 67 | 73 | – | 0 | 67 | – | 73 | – | 81 | – | – | –
CC[C@H](C)Cn1c(-c2c(F)cccc2F)c(Cl)nc(-n2ccnc2)c1=O | 0 | 0 | 0 | 0 | 0 | – | 0 | 0 | – | 0 | – | 0 | – | – | –
CC[C@H](C)Cn1c(-c2c(F)cc(OCCCN(C)C)cc2F)c(Cl)nc(-n2cccn2)c1=O | 0 | 94 | – | 99 | 100 | 0 | 0 | 89 | 0 | 94 | 0 | 94 | 1.3 | – | –
CCC(C)Cn1c(-c2c(F)cc(F)cc2F)c(Cl)nc(-n2cccn2)c1=O (stereo not drawn) | 100 | 100 | 100 | 100 | 100 | 100 | 98 | 100 | 0 | 100 | 89 | 100 | – | – | –
